Where “and” joins values, the source holds several entries; their conditions need not be identical. Equal entries are not always repeated.
What was measured:
Canis familiaris [1] = species on record: Canis familiaris; assay: In vitro electrophysiological evaluation in canine cardiac Purkinje fibres reported as % change for action potential duration at 0.1-10 uM concentration range; type: functional, Canis lupus familiaris, Purkinje fiber
Method in brief: (§1)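 Canine cardiac Purkinje fibres, intracellular microelectrode recording, paced at a basic cycle length of 1 s. APD95 and Vmax read simultaneously. Compound: 10 mM stock in deionized water, diluted into Tyrode's solution, tested over the stated concentration range. Each fibre used once as its own control. Result is % change from control, given at 10 µM or as the maximum with its concentration. M = <10% decrease or an increase in Vmax.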

Canis familiaris [2] = species on record: Canis familiaris; assay: In vitro electrophysiological activity in canine cardiac Purkinje fibres given as maximum % change for action potential duration at 0.1-10 uM concentration; type: functional, Canis lupus familiaris, Purkinje fiber
Method in brief: (§2)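 Canine cardiac Purkinje fibres, intracellular recording at 1 s basic cycle length, over cumulative concentration ranges. Compound 10 mM stock in deionized water diluted into Tyrode's. Each fibre used once as its own control. Value is the maximum % change from control in APD at 95% repolarization, with the concentration where it occurred; both values given if a biphasic response (>20% reversal) occurred.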

Canis familiaris [3] = species on record: Canis familiaris; assay: In vitro electrophysiological evaluation in canine cardiac Purkinje fibres reported as maximum percent change Vmax concentration range of 0.1-10 uM; Minimal (<IO%increase or a decrease in CT); type: functional; settings: Canis lupus familiaris; Purkinje fiber; method in brief: as §1
Canis familiaris [4] = species on record: Canis familiaris; assay: In vitro electrophysiological activity in canine cardiac Purkinje fibres given as maximum % change for action potential duration at 0.1-100 uM concentration; type: functional, Canis lupus familiaris, Purkinje fiber; method in brief: as §2
Canis familiaris [5] = species on record: Canis familiaris; assay: In vitro electrophysiological evaluation in canine cardiac Purkinje fibres reported as percent change Vmax concentration range of 0.1-10 uM; Minimal (<IO%increase or a decrease in CT); type: functional; settings: Canis lupus familiaris; Purkinje fiber; method in brief: as §1
Canis familiaris [6] = species on record: Canis familiaris; assay: In vitro electrophysiological evaluation in canine cardiac Purkinje fibres reported as percent change Vmax concentration range of 0.1-100 uM; Minimal (<IO%increase or a decrease in CT); type: functional; settings: Canis lupus familiaris; Purkinje fiber; method in brief: as §1
Canis familiaris [7] = species on record: Canis familiaris; assay: In vitro electrophysiological evaluation in canine cardiac Purkinje fibres reported as maximum percent change Vmax concentration range of 0.1-100 uM; type: functional; settings: Canis lupus familiaris; Purkinje fiber; method in brief: as §1
Canis familiaris [8] = species on record: Canis familiaris; assay: In vitro electrophysiological evaluation in canine cardiac Purkinje fibres reported as % change for action potential duration at 0.1-100 uM concentration range; type: functional, Canis lupus familiaris, Purkinje fiber; method in brief: as §1
Canis familiaris [9] = species on record: Canis familiaris; assay: In vitro electrophysiological evaluation in canine cardiac Purkinje fibres reported as % change for action potential duration at a concentration of 10 uM; type: functional, Canis lupus familiaris, Purkinje fiber; method in brief: as §1
Canis familiaris [10] = species on record: Canis familiaris; assay: In vitro electrophysiological evaluation in canine cardiac ventricular muscle reported as % change for the functional refractory period (FRP) at 10 uM at concentration range of 0.1-100 uM; parameters: species or system Canis lupus familiaris, Muscle tissue
Method in brief: (§3)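 Canine right ventricle and papillary muscle strips in oxygenated Tyrode's solution, fitted with stimulating and recording electrodes. The extra-stimulus conduction-interval method was adapted for in vitro use. FRP and CT were read from a conduction-interval curve before and after various compound concentrations, and expressed as percent change from control. Compounds were taken from 10 mM deionized-water stock into Tyrode's. Each strip was used once as its own control.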

Canis familiaris [11] = species on record: Canis familiaris; assay: In vitro electrophysiological evaluation in canine cardiac Purkinje fibres reported as % change for action potential duration at 10 uM at 1-100 uM concentration range; type: functional, Canis lupus familiaris, Purkinje fiber; method in brief: as §1
Canis familiaris [12] = species on record: Canis familiaris; assay: In vitro electrophysiological evaluation in canine cardiac ventricular muscle reported as maximum % change for conduction time(CT) at 0.1-100 uM concentration range; Minimal (<10% decrease or increase in CT).; type: functional, Canis lupus familiaris, Muscle tissue; method in brief: as §3
Canis familiaris [13] = species on record: Canis familiaris; assay: In vitro electrophysiological evaluation in canine cardiac ventricular muscle reported as % change for conduction time(CT) at 10 uM at 0.1-100 uM concentration range; Minimal (<10% decrease or increase in CT).; type: functional, Canis lupus familiaris, Muscle tissue
Canis familiaris [14] = species on record: Canis familiaris; assay: (§4) In vitro electrophysiological evaluation in canine cardiac occurred is 100 uM; type: functional; settings: Canis lupus familiaris; Heart
Canis familiaris [15] = species on record: Canis familiaris; assay: In vitro electrophysiological evaluation in canine cardiac Purkinje fibres reported as percent change Vmax at 10 uM at concentration range of 1-100 uM; Minimal (<10% decrease or increase in V max).; type: functional; settings: Canis lupus familiaris, Purkinje fiber; method in brief: as §1
Canis familiaris [16] = species on record: Canis familiaris; assay: In vitro electrophysiological activity in canine cardiac occurred is 100 uM; type: functional, Canis lupus familiaris, Heart
Canis familiaris [17] = species on record: Canis familiaris; assay: In vitro electrophysiological evaluation in canine cardiac Purkinje fibres reported as percent change Vmax at 10 uM at concentration range of 1-100 uM; type: functional; settings: Canis lupus familiaris, Purkinje fiber; method in brief: as §1
Canis familiaris [18] = species on record: Canis familiaris; assay: In vitro electrophysiological evaluation in canine cardiac ventricular muscle reported as maximum % change for functional refractory period (FRP) at 0.1-100 uM concentration range; concentration at which it occurred is 100 uM; parameters: species or system Canis lupus familiaris, Muscle tissue; method in brief: as §3
Canis familiaris [19] = species on record: Canis familiaris; assay: In vitro electrophysiological evaluation in canine cardiac Purkinje fibres reported as maximum percent change Vmax concentration range of 1-100 uM; Minimal (<10% decrease or increase in V max).; type: functional; settings: Canis lupus familiaris; Purkinje fiber; method in brief: as §1
Canis familiaris [20] = species on record: Canis familiaris; assay: In vitro electrophysiological activity in canine cardiac occurred is 10 uM; type: functional, Canis lupus familiaris, Heart
Canis familiaris [21] = species on record: Canis familiaris; assay: In vitro electrophysiological evaluation in canine cardiac Purkinje fibres reported as percent change Vmax at 10 uM at concentration range of 0.1-100 uM.; type: functional, organism-based; settings: Canis lupus familiaris, Purkinje fiber; method in brief: as §1
Canis familiaris [22] = species on record: Canis familiaris; assay: In vitro electrophysiological evaluation in canine cardiac Purkinje fibres reported as percent change Vmax at 10 uM at concentration range of 0.1-100 uM; Minimal (<10% decrease or increase in V max).; type: functional, organism-based; settings: Canis lupus familiaris, Purkinje fiber; method in brief: as §1
Canis familiaris [23] = species on record: Canis familiaris; assay: as §4; type: functional; settings: Canis lupus familiaris; Heart; remark: listed apart in the source
Canis familiaris [24] = species on record: Canis familiaris; assay: In vitro electrophysiological evaluation in canine cardiac ventricular muscle reported as maximum % change for functional refractory period (FRP) at 0.1-100 uM concentration range; concentration at which it occurred is 10 uM; parameters: species or system Canis lupus familiaris, Muscle tissue; method in brief: as §3
Canis familiaris [25] = species on record: Canis familiaris; assay: In vitro electrophysiological evaluation in canine cardiac Purkinje fibres reported as % change for action potential duration at 10 uM at 0.1-100 uM concentration range; type: functional, Canis lupus familiaris, Purkinje fiber; method in brief: as §1

CCCCCCC[N+]12CCC(CC1)C(CCc1ccc(Cl)cc1)C2.[Br-] (stereo unspecified)
APD95 (Canis familiaris [1]): 23%
APD95 (Canis familiaris [2]): 26%
Vmax (Canis familiaris [3]): < 10%
APD95 (Canis familiaris [4]): 23%
Vmax (Canis familiaris [5]): < 10%
Vmax (Canis familiaris [6]): < 10%
Vmax (Canis familiaris [7]): -58%
APD95 (Canis familiaris [8]): 22%

CCOC(=O)C(CC1C(=O)C2CCN1CC2)C(=O)c1ccc(NS(C)(=O)=O)cc1.Cl (stereo unspecified)
APD95 (Canis familiaris [9]): 11%
FRP (Canis familiaris [10]): 5% and 9%
APD95 (Canis familiaris [11]): 12%
CT (Canis familiaris [12]): <10%
CT (Canis familiaris [13]): <10%
Vmax (Canis familiaris [14]): -36%
Vmax (Canis familiaris [15]): < 10%
APD95 (Canis familiaris [16]): 39% and 40%
Vmax (Canis familiaris [17]): -24%
FRP (Canis familiaris [18]): 7% and 16%
Vmax (Canis familiaris [19]): < 10%

CCOC(=O)C(CC1C(=O)C2CCN1CC2)C(=O)c1ccc([N+](=O)[O-])cc1.Cl (stereo unspecified)
APD95 (Canis familiaris [20]): 23% and 22%
APD95 (Canis familiaris [9]): 2%
FRP (Canis familiaris [10]): 22% and 35%
Vmax (Canis familiaris [21]): -12%
Vmax (Canis familiaris [22]): < 10%
CT (Canis familiaris [12]): <10%
CT (Canis familiaris [13]): <10%
APD95 (Canis familiaris [16]): -12% and 0% and -5%
Vmax (Canis familiaris [23]): -26% and -13% and -18%
FRP (Canis familiaris [24]): 22%
FRP (Canis familiaris [18]): 38%
APD95 (Canis familiaris [25]): 23% and 22%
